Test results: ChEMBL document CHEMBL1156469 (2007)
Activity calls are given as the source filed them. The calls are words filed in the database; no cut-off is given here.

Key:
[1] = tested on: T47D; test: Reduction in anchorage-independent colony formation of human T47D cells at 1 uM by soft agar colony forming assay; format: functional, cell-based
Procedure, shortened: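 Seeded in 0.35% noble agar in DMEM/10% FBS over a 0.7% agar bed. Colonies of at least 50 μm counted after 3 weeks under a dissecting microscope, six replicates per treatment. Three separate experiments.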

[2] = tested on: MDA-MB-231; test: Induction of FOXO3a nuclear accumulation in human MDA-MB-231 cells FOXO3a-specific small interfering RNA xenografted in nude mice at 10 mg/kg for 2 days; format: functional, organism-based; set-up: dose 10 mg/kg
[3] = tested on: MC3T3-E1; test: Reversal of induction in ER.DNA complex in mouse MC3T3-E1 cells at 1 uM by RT-PCR in presence of tamoxifen; format: functional, cell-based
Procedure, shortened: (§1)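 BMP-2 promoter quantified by real-time PCR (45 cycles, 61 °C anneal), reported as IP-to-input Ct ratio. DN-Src by 3 μg vector, PP2 at 10 μM; ICI182780 and tamoxifen at indicated concentrations.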

[4] = molecular target: T1, Alkaline phosphatase (Mus musculus) (UniProt Q9EQ79); test: Inhibition of induction of ALP activity in mouse MC3T3-E1 cells at 1 uM after 48 hrs in presence of BMP2-specific neutralizing antibody; format: cell-based
T1 sequence (whole entry): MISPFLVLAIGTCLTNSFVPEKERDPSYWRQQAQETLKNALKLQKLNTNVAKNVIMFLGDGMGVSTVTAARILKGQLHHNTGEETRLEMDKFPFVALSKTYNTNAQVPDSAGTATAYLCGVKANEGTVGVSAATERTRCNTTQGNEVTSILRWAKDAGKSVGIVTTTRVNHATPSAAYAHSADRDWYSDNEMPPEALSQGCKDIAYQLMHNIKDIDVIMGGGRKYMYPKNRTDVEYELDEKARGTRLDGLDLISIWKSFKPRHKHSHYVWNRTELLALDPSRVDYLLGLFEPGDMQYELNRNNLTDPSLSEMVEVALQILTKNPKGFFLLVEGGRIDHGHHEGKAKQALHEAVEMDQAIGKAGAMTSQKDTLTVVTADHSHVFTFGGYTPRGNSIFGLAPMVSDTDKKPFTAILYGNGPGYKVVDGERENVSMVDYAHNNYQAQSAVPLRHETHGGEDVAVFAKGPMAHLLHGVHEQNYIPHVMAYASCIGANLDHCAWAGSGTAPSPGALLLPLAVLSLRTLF

[5] = molecular target: Proto-oncogene tyrosine-protein kinase Src (Mus musculus) (UniProt P05480); test: Reversal of increase in Src kinase phosphorylation in mouse MC3T3-E1 cells transfected with dominant-negative mutant Src expression vector at 1 uM; format: cell-based
Proto-oncogene tyrosine-protein kinase Src (Mus musculus), sequence (P05480 2-535 limits assumed): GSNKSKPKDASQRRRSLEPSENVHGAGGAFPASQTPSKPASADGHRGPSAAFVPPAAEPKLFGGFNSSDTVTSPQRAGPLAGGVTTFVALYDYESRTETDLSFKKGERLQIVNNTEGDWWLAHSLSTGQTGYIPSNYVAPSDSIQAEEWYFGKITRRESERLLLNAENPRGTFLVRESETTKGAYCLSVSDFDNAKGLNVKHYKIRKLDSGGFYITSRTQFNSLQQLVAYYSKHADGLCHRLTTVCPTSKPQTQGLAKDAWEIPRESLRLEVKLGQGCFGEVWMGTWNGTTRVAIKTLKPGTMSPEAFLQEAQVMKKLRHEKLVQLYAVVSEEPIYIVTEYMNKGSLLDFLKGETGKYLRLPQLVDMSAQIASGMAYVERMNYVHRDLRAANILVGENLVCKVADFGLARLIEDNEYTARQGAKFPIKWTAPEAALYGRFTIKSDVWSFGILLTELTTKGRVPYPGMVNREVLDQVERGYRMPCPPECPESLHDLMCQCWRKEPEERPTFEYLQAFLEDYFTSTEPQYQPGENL
Procedure, shortened: (§2)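 Src phosphorylation, ERα nuclear translocation and BMP-2 protein analysed by Western blot with ECL detection. Three independent experiments.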

[6] = tested on: Osteoblast; test: Effect on actin beta gene expression in rat primary osteoblast cells assessed as expression ratio of treated to untreated control by microarray analysis; format: functional
[7] = molecular target: T1, Alkaline phosphatase (Mus musculus); test: Increase in ALP activity in mouse MC3T3-E1 cells at 0.1 to 10 uM after 7 days; format: cell-based
[8] = tested on: Osteoblast; test: Effect on integrin beta 1 gene expression in rat primary osteoblast cells assessed as expression ratio of treated to untreated control by microarray analysis; format: functional
Procedure, shortened: (§3)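 Resveratrol-treated and vehicle-treated primary osteoblasts were profiled on a mouse osteogenesis-focused cDNA array (GEArray Q series) built to track gene expression during osteogenic differentiation. Each gene's signal in treated cells was expressed as a ratio to untreated control.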

[9] = tested on: MC3T3-E1; test: Reversal of induction in ER.DNA complex in mouse MC3T3-E1 cells at 1 uM by RT-PCR in presence of ICI-182780; format: functional, cell-based; procedure, shortened: as §1
[10] = tested on: Osteoblast; test: Effect on procollagen 14alpha 1 gene expression in rat primary osteoblast cells assessed as expression ratio of treated to untreated control by microarray analysis; format: functional; procedure, shortened: as §3
[11] = tested on: Osteoblast; test: Effect on secreted acidic cysteine rich glycoprotein gene expression in rat primary osteoblast cells assessed as expression ratio of treated to untreated control by microarray analysis; format: functional; procedure, shortened: as §3
[12] = tested on: Osteoblast; test: Reversal of increase in ER.DNA complex in rat primary osteoblast cells transfected with dominant-negative mutant Src expression vector at 1 uM by RT-PCR; format: functional, cell-based
[13] = Reversal of induction of BMP2 expression in mouse MC3T3-E1 cells at 1 uM by Western blot in presence of short interfering ERalpha-RNA; format: functional, cell-based
[14] = Reversal of induction in BMP2 expression in mouse MC3T3-E1 cells at 1 uM by Western blot in presence of PP2; format: functional, cell-based; procedure, shortened: as §2
[15] = Reversal of increase in BMP2 expression in mouse MC3T3-E1 cells expressing pBMP2/mERE mutant at 1 uM after 4 hrs by luciferase method; format: functional, cell-based
[16] = tested on: Osteoblast; test: Effect on scavenger receptor B2 gene expression in rat primary osteoblast cells assessed as expression ratio of treated to untreated control by microarray analysis; format: functional; procedure, shortened: as §3
[17] = molecular target: Alkaline phosphatase (Rattus norvegicus) (UniProt Q9JKS8); test: Inhibition of induction of ALP activity in rat primary osteoblast cells at 1 uM after 48 hrs in presence of noggin; format: cell-based
Alkaline phosphatase (Rattus norvegicus), sequence (Q9JKS8 as listed by the source): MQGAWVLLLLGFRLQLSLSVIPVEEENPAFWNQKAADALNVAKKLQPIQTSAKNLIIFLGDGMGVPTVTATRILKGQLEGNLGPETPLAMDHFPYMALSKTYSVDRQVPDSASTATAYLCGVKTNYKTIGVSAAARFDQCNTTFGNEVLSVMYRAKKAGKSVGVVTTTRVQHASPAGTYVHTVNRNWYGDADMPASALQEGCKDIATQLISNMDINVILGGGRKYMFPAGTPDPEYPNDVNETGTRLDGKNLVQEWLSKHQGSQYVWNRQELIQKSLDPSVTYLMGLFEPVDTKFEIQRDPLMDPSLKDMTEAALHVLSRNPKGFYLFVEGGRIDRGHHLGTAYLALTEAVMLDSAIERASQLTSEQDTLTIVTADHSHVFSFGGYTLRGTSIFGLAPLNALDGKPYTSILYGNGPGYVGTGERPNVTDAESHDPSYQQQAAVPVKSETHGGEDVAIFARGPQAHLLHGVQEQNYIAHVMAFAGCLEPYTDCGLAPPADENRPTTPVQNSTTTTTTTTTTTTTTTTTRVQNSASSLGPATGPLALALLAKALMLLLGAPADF

[18] = tested on: Osteoblast; test: Effect on serine proteinase inhibitor clade H1 gene expression in rat primary osteoblast cells assessed as expression ratio of treated to untreated control by microarray analysis; format: functional; procedure, shortened: as §3
[19] = tested on: MDA-MB-231; test: Antiproliferative activity against human MDA-MB-231 cells at 1 uM by flow cytometry; format: functional, cell-based
Procedure, shortened: (§4)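 Proliferation was measured by DNA flow cytometry. Incubations were run in triplicate across three separate experiments, and values are means ± S.D.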

[20] = tested on: Osteoblast; test: Effect on MAD homolog 1 gene expression in rat primary osteoblast cells assessed as expression ratio of treated to untreated control by microarray analysis; format: functional
[21] = tested on: MC3T3-E1; test: Reversal of induction in nuclear translocation of ERalpha in mouse MC3T3-E1 cells at 1 uM in presence of PP2; format: functional, cell-based; procedure, shortened: as §2
[22] = tested on: T47D; test: Antiproliferative activity against human T47D cells at 1 uM by flow cytometry; format: functional, cell-based; procedure, shortened: as §4
[23] = tested on: Osteoblast; test: Effect on vascular endothelial growth factor A gene expression in rat primary osteoblast cells assessed as expression ratio of treated to untreated control by microarray analysis; format: functional
Procedure, shortened: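 GEArray Q series Mouse Osteogenesis cDNA array profiling osteogenic-differentiation genes in treated versus vehicle-treated primary osteoblasts.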

[24] = tested on: Osteoblast; test: Effect on matrix metalloprotease 13 gene expression in rat primary osteoblast cells assessed as expression ratio of treated to untreated control by microarray analysis; format: functional; procedure, shortened: as §3
[25] = molecular target: Forkhead box protein O3 (Homo sapiens) (UniProt O43524); test: Inhibition of IGF-induced FOXO3a phosphorylation at Thr32 residue in human MDA-MB-231 cells by Western blot; format: cell-based
Forkhead box protein O3 (Homo sapiens), sequence (O43524 whole entry): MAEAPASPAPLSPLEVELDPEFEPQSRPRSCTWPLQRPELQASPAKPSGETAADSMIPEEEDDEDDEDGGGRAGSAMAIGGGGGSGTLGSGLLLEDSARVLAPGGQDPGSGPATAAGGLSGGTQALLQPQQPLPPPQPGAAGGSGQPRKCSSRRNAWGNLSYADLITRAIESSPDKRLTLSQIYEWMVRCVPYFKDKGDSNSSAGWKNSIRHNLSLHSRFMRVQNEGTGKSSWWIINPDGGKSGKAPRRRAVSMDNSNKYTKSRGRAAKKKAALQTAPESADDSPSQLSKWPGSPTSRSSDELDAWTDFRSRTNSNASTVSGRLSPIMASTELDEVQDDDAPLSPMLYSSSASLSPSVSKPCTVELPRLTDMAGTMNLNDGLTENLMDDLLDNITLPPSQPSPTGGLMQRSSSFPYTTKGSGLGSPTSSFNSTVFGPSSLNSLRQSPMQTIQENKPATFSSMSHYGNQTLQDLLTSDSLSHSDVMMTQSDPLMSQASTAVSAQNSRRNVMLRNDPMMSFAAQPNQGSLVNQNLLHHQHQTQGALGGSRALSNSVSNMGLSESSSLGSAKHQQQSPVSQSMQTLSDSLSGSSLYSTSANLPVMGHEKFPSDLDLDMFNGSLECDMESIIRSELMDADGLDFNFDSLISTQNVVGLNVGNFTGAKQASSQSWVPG
Procedure, shortened: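 MDA-MB-231 breast cancer cells, control or resveratrol-treated, then exposed or not to IGF. Lysates resolved by SDS-PAGE, transferred to nitrocellulose, probed with specific primary and secondary antibodies, and detected by ECL. Membranes stripped and reprobed where indicated.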

[26] = tested on: Osteoblast; test: Effect on fibroblast growth factor 2 gene expression in rat primary osteoblast cells assessed as expression ratio of treated to untreated control by microarray analysis; format: functional
[27] = tested on: Osteoblast; test: Effect on procollagen 4 alpha 2 gene expression in rat primary osteoblast cells assessed as expression ratio of treated to untreated control by microarray analysis; format: functional; procedure, shortened: as §3
[28] = tested on: Osteoblast; test: Effect on integrin alpha 2b gene expression in rat primary osteoblast cells assessed as expression ratio of treated to untreated control by microarray analysis; format: functional; procedure, shortened: as §3

## Oc1ccc(/C=C/c2cc(O)cc(O)c2)cc1 [RESVERATROL]
[1]
  Activity: Active
[2]
  Activity: Active
[3]
  Activity: Dose-dependent effect
[4]
  Activity: Active
[5]
  Activity: Active
[6]
  Ratio: 1
[7]
  Activity: Active
[8]
  Ratio: 2.97
[9]
  Activity: Dose-dependent effect
[10]
  Ratio: 3.76
[11]
  Ratio: 1.6
[12]
  Activity: Active
[13]
  Activity: Active
[14]
  Activity: Active
[15]
  Activity: 80%
[16]
  Ratio: 0.65
[17]
  Activity: Active
[18]
  Ratio: 2.82
[19]
  Activity: Active
[20]
  Ratio: 3.24
[21]
  Activity: Active
[22]
  Activity: Active
[23]
  Ratio: 0.44
[24]
  Ratio: 0.64
[25]
  Activity: Active
[26]
  Ratio: 2.76
[27]
  Ratio: 4.48
[28]
  Ratio: 0.57
